The list is not random: actives were taken first. Their share in the collection is about 2.2%.
Statin myotox sup – protects C2C12 myotubes from simvastatin toxicity; ATP luminescence, 48 h; scaled: DMSO 0, geranylgeraniol control 100; 0.78% of 330,000 active; rescue of ATP level, % at 7.49 µM;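 active means mean ATP rescue above about 67%, or every replicate alone reaching that limit, limit read from the data, passing the limit was not always enough; inconclusive means no clear call, values can overlap the other calls; inactive means mean under the limit and some replicate under it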;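 further: myotubes were challenged with 10 µM simvastatin during compound exposure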
DENV2 CPE – protects cells from dengue virus 2 cytopathic effect. DENV2-infected cells, cytopathic effect rescue, plate reader. CPE inhibition, % at 9.99 µM. 1.7% of 350,000 active. AID 651640; in the data active means CPE inhibition above about 20%, passing the limit was not always enough; inconclusive means no clear call, values can overlap the other calls; tested in BHK-21 cells;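 further: 0% = median of neutral control wells and 100% = median of positive control wells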
E-selectin induc – induces E-selectin expression in human endothelial cells; P16581; activation, % at 7.58 µM; HUVEC E-selectin immunofluorescence imaging; normalized: neutral wells 0, TNF-alpha wells 100; 0.37% of 260,000 active;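 active means mean E-selectin-positive cell signal at least 10% of the positive control, reached in at least 60% of replicates, without over 20% cell loss; inconclusive means no rule given, readout overlaps actives, possibly toxicity-flagged; inactive means the rest, including those meeting only one limit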
Target sequence (P16581 whole entry, looked up): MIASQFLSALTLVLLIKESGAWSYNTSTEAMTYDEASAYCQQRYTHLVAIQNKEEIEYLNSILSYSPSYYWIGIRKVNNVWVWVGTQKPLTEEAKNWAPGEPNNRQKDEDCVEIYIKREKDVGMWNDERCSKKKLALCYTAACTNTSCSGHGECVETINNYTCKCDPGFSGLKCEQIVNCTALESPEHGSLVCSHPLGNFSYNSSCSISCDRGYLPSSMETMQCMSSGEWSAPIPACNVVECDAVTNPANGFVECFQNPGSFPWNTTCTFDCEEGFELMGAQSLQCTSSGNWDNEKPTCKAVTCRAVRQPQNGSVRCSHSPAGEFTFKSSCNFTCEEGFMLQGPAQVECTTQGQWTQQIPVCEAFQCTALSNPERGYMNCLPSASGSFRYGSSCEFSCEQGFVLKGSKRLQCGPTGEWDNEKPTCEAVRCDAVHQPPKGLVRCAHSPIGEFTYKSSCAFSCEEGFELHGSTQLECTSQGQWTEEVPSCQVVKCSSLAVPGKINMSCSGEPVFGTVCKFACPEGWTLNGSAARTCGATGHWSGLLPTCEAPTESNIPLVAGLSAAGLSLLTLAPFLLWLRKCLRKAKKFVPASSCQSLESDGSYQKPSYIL
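Assay system: HUVEC primary endothelial cells. Input: 3,000 HUVEC seeded per well. Doses: one compound dose added by pin transfer. Read-out basis: % PE-positive cells. Benchmarks: TNF-alpha high, DMSO low. Detection: immunofluorescence imaging. Buffer or medium: EGM-2, gelatin.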
* hit, by the source's call; ? = inconclusive; . = no result given.

SMILES | Statin myotox sup | DENV2 CPE | E-selectin induc
C[C@H](CO)N1C[C@H](C)[C@@H](CN(C)Cc2ccc3c(c2)OCO3)OCCCC[C@H](C)Oc2ccc(NC(=O)c3ccncc3)cc2C1=O | . | -14.0 | 0.0
CCCNC(=O)N1C[C@@H](C)[C@H](OC)CN(C)C(=O)c2cc(NS(C)(=O)=O)ccc2OC[C@@H]1C | -2.5 | 12.0 | 0.8
CC(C)NC(=O)Nc1ccc2c(c1)CC(=O)N([C@@H](C)CO)C[C@@H](C)[C@H](CN(C)Cc1ccc(-c3ccccc3)cc1)O2 | 14.9 | 29.7* | .
Cc1ccc(S(=O)(=O)N(C)C[C@H]2Oc3ccc(NS(=O)(=O)c4cccs4)cc3C(=O)N([C@@H](C)CO)C[C@H]2C)cc1 | -16.7 | -15.5 | 0.9
C[C@@H]1CN([C@H](C)CO)C(=O)c2cc(NS(=O)(=O)c3ccccc3)ccc2O[C@@H](C)CCCCO[C@@H]1CN(C)C(=O)NC1CCCCC1 | . | 75.5* | -0.2
C[C@@H]1CN([C@H](C)CO)S(=O)(=O)c2ccc(C#CC3CCCCC3)cc2O[C@@H]1CN(C)C(=O)Cc1ccncc1 | 44.5 | 11.6 | 0.7
CCS(=O)(=O)N1CC2(CN(C(=O)Nc3c(C)noc3C)[C@@H](CO)c3c2c2ccc(OC)cc2n3C)C1 | . | 2.4 | 0.1
COc1ccc(CCNC2CC(=O)N(C3CCCCC3)C2=O)cc1OC (configuration not stated) | 14.8 | 26.5* | 0.8
CCOC(=O)c1ccc(NC(=O)N2CCCCCC2)cc1 | -5.3 | 5.6 | -0.1
CCCCOc1ccc(C(=O)NCC(=O)NCC(c2ccc(OC)cc2)N2CCOCC2)cc1 (configuration not stated) | -5.0 | 11.3 | .
CCOC(=O)/C=C/c1cccc(C)c1O | . | -2.0 | -0.1
O=C(CSc1nnc(-c2ccncc2)o1)Nc1ccccc1Cl | 1.8 | . | .
O=C(NC[C@H]1N[C@H](CO)[C@@H]1c1ccc(-c2ccccc2)cc1)C1CCC1 | -12.0 | . | -0.5
C[C@H](CO)N1C[C@H](C)[C@H](CN(C)C(=O)Nc2ccccc2)Oc2ccc(NS(C)(=O)=O)cc2C1=O | -23.9 | -4.8 | 73.6*
O=C(Cc1ccccn1)N1CC(=O)N2[C@H](CO)[C@@H](c3ccc(C#CC4CC4)cc3)[C@@H]2C1 | . | 7.2 | 0.1
COc1ccc(CCNC2CCN(C)CC2)cc1OC | 111.6* | . | .
COc1cccc(-c2ccc3c(c2)[C@H]2[C@H](CCN2C(=O)C2CC2)[C@@H](CO)N3)c1 | . | -10.0 | 0.0
CN(Cc1ccsc1)C(=O)CCc1nnc(CCCc2ccccc2)o1 | 9.0 | 1.9 | 27.3*
Cc1ccc(S(=O)(=O)Nc2ccc3c(c2)CC(=O)N([C@H](C)CO)C[C@H](C)[C@H](CN(C)Cc2ccc(-c4ccccc4)cc2)O3)cc1 | 9.6 | -5.5 | 0.3
CCN(CC)CCCNC(CC(=O)Nc1cccc([N+](=O)[O-])c1)C(=O)O (configuration not stated) | . | 29.8* | .
C[C@H]1CN([C@@H](C)CO)C(=O)c2cc(NC(=O)Nc3ccc(C(F)(F)F)cc3)ccc2O[C@H]1CN(C)CC1CC1 | -25.4 | 18.1 | 0.0
COCC(=O)N(C)C[C@@H]1Oc2ncc(-c3ccccc3OC)cc2C(=O)N([C@H](C)CO)C[C@@H]1C | -15.9 | 18.5 | 0.1
COc1ccc(C2C(C(C)=O)=C(O)C(=O)N2CCCn2ccnc2)cc1 (configuration not stated) | 3.2 | . | .
COc1ccc2c3c(n(C)c2c1)[C@H](CO)N(C(=O)c1cccc(F)c1)CC31CN(C(=O)c2cccc(F)c2)C1 | . | 46.4* | -0.1
COc1ccc(NC(=O)NCc2ccccn2)cc1 | 109.7* | . | .
SMILES | Statin myotox sup | DENV2 CPE | E-selectin induc
CC(C)NC(=O)Nc1cccc2c1O[C@H](CN(C)S(=O)(=O)c1ccc(F)cc1)[C@@H](C)CN([C@@H](C)CO)C2=O | -44.6 | 6.2 | 0.0
Cc1cc(C(=O)N/N=C/C=C/c2ccc([N+](=O)[O-])cc2)n[nH]1 | . | -8.7 | 53.9*
C[C@@H]1CN([C@@H](C)CO)C(=O)c2cc(NC(=O)Cn3cnnn3)ccc2O[C@@H]1CN(C)C(=O)Nc1ccc(F)cc1 | -4.5 | 0.1 | -0.2
CCc1ccc2c(F)cccc2n1 | 1.4 | 60.1* | -0.2
CCN(CC)C(=O)[C@H]1CC(CC(=O)NC/C=C(\C)CCC=C(C)C)C(=O)N2CCc3c([nH]c4ccc(OC)cc34)[C@]12C (some centres not stated) | -9.7 | 40.4* | -1.9
CC(C)NC(=O)N[C@@H]1C=C[C@@H](CC(=O)NCCN2CCCC2)O[C@H]1CO | -1.1 | -3.8 | 0.0
COCC(=O)N1CCCCN2[C@H](C1)[C@@H](c1ccc(C#Cc3cccnc3)cc1)[C@@H]2CO | . | 23.5* | 0.2
CCCc1ccc2c(C)cccc2n1 | . | -5.1 | .
C[C@@H]1CN([C@H](C)CO)C(=O)c2cc(NC(=O)c3ccncc3)ccc2O[C@@H](C)CCCCO[C@H]1CN(C)C | -15.3 | 84.6* | 0.0
C[C@@H]1CCCCO[C@H](CN(C)C(=O)Cc2ccccc2)[C@H](C)CN([C@H](C)CO)C(=O)c2cc(NS(=O)(=O)c3ccc(F)cc3)ccc2O1 | . | 27.6* | 0.5
COc1ccc(S(=O)(=O)N(C)C[C@@H]2Oc3ncc(C#CC(C)(C)O)cc3C(=O)N([C@H](C)CO)C[C@@H]2C)cc1 | 6.0 | -10.4 | -0.3
C[C@@H]1CCCCO[C@H](CN(C)C(=O)Nc2ccc(C(F)(F)F)cc2)[C@@H](C)CN([C@@H](C)CO)C(=O)c2cc(NC(=O)c3ccncc3)ccc2O1 | . | 2.4 | -0.3
Cc1noc(C)c1NC(=O)N(C)C[C@H]1Oc2ccc(NS(=O)(=O)c3cccs3)cc2C(=O)N([C@H](C)CO)C[C@H]1C | -26.9 | -1.3 | 28.7*
COc1ccc(NC(=O)N(C)C[C@H]2Oc3c(NC(=O)CCCCCC(=O)Nc4ccccc4N)cccc3C(=O)N([C@@H](C)CO)C[C@H]2C)cc1 | . | 33.6* | 0.0
COc1ccc(OCCC(=O)Nc2cc(C)on2)cc1 | -11.0 | . | .
COc1ccc(C(CNS(=O)(=O)c2ccc(NC(C)=O)c(OC)c2)N2CCCCC2)cc1 (configuration not stated) | -1.8 | 11.1 | 1.8
CC[C@]12c3[nH]c4cc(CCC(=O)N(C)C)ccc4c3CCN1C(=O)[C@@H](CC(=O)NCc1ccco1)C[C@@H]2C(=O)N1CCN(C(=O)C2CC2)CC1 | 0.5 | 25.1* | -0.1
O=C(O)CSC1CC(=O)N(c2cccc(Cl)c2)C1=O (configuration not stated) | 7.0 | . | .
Cn1c(-c2ccc(F)cc2)cnc1NCc1ccc(C#N)cc1 | 1.2 | . | .
CCCCC(=O)Nc1cc([N+](=O)[O-])ccc1F | . | 0.0 | .
CC1(C(=O)NS(=O)(=O)Cc2ccccc2)CCN1C(=O)C/C=C/c1ccccc1 (configuration not stated) | 8.2 | 8.1 | -0.7
O=C(N[C@H]1CC[C@H](CC(=O)N2CCCCC2)O[C@@H]1CO)c1ccccn1 | -4.1 | 28.0* | -0.4
COc1ccc(-c2ccc3n(c2=O)C[C@H]2[C@H](CO)[C@@H](C(=O)N(C)C)N(CC4CCOCC4)[C@@H]32)cc1 | -8.7 | -6.2 | -0.5
CCOC(=O)[C@]12CCCC=C1N(CCC1=CCCCC1)C(=O)[C@H](CC(=O)NCc1cccc3ccccc13)C2 | . | 21.7* | -0.3
O=C(C[C@@H]1C[C@@H]2c3cc(NC(=O)Nc4ccc(F)cc4)ccc3O[C@@H]2[C@@H](CO)O1)NC1CCCC1 | 2.8 | 1.7 | 0.0
C[C@H](CO)N1C[C@H](C)[C@H](CN(C)CC2CC2)Oc2ccc(NS(=O)(=O)c3ccc(Cl)cc3)cc2C1=O | 20.5 | -11.3 | 0.0
CCOC(=O)/C=C/c1cc(F)ccc1O | . | 20.7* | -0.3
Cc1cccn2c(=O)c(C=O)c(N3CCCCCC3)nc12 | 101.3* | . | .
CC(=O)Nc1ccc2c(c1)C(=O)N(C)[C@H]1CC[C@H](CC(=O)NCc3ccc(Cl)cc3)O[C@@H]1CO2 | -11.9 | -9.9 | 0.0
Cc1ccc(S(=O)(=O)Nc2ccc3c(c2)CC(=O)N([C@H](C)CO)C[C@H](C)[C@@H](CN(C)Cc2ccc(-c4ccccc4)cc2)O3)cc1 | 55.2 | -7.1 | -0.1

Compound activity deposited in PubChem by Broad Institute.
